From PMC2114617 (The Journal of Cell Biology, 1986)

Test system: B16-F10 melanoma cells
Experiment: Inhibition of B16-F10 melanoma cell spreading on fibronectin
Format: cell-based, murine
Conditions: data not shown
In short: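 Wells coated 60 min at room temperature with human plasma fibronectin (4 μg/ml) in PBS+, then blocked 30 min with heat-denatured BSA. Test peptide in PBS+ was added, with or without 5 μg/ml mAb333. Cells were fixed and %-spread scored by phase contrast (300 cells/well).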

Question: With Arg- Asp [RD] as the substance, how does the “Inhibition of B16-F10 spreading on fibronectin at concentrations up to 1 mg/ml” value (“Inhibition of B16-F10 spreading … to 1 mg/ml” for short) read?
Answer: completely inactive

Question: Which “Inhibition of B16-F10 spreading … to 1 mg/ml” value does the source give for Arg-Gly-Pro-Phe-Pro-lle [RGPFPI] here?
Answer: completely inactive

Question: For Thr-Lys-Pro- Arg [TKPR], which “Inhibition of B16-F10 spreading … to 1 mg/ml” value is on record?
Answer: completely inactive

Question: With heparin as the substance, how does the “Inhibition of B16-F10 spreading … to 1 mg/ml” value read?
Answer: no detectable effect

Question: How did the “Inhibition of B16-F10 spreading … to 1 mg/ml” value turn out when Gly-His-Lys [GHK] was run?
Answer: completely inactive

Question: “insulin A chain: Insulin A chain from Sigma Chemical Co., peptide unrelated to RGDS” was tested. Which “Inhibition of B16-F10 spreading … to 1 mg/ml” value did it give?
Answer: completely inactive

Test system: B16-F10 melanoma cells
Experiment: Inhibition of B16-F10 melanoma cell spreading on CS5
Format: cell-based, murine
Conditions: CS5 substrate; data not shown

Question: For SDGR, which “Inhibition of B16-F10 spreading on CS5” value is on record?
Answer: more active than GRGDS

Question: Which “Inhibition of B16-F10 spreading on CS5” value does the source give for GRGD here?
Answer: highly inhibitory

Test system: BHK fibroblasts
Experiment: Spreading of BHK fibroblasts on fibronectin or its tryptic fragments
Format: cell-based, hamster
Conditions: substrate-coated protein
In short: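 Wells were coated 60 min at room temperature with human plasma fibronectin or its purified tryptic fragments (90-98% pure), with coating levels expressed in nM. Wells were blocked with heat-denatured BSA.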

Question: fibronectin was tested. Which “Spreading of BHK cells on fibronectin and fragments” value did it give?
Answer: spread equally well
